Measurements from ChEMBL document CHEMBL1153439, “Design, synthesis, antimicrobial activity and molecular modeling studies of novel benzofuroxan derivatives against Staphylococcus aureus” (2009).
In brackets after ≈: the same amount, converted by molar mass. Values belong to the compound of their own block, whether it stands above or below them.

What was measured:
Format in all cases: functional
Staphylococcus aureus [1] = assay: Antibacterial activity against multidrug-resistant vancomycin-intermediate Staphylococcus aureus VISA3 after 18 hrs phase 2 by broth microdilution method
In short: (§1)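 Phase II narrowed the phase I MIC in Tryptic Soy Broth. Stock was made at twice the phase I MIC, then diluted 10% stepwise with TSB through column 11. Final DMSO was 2.5–1.0%. Positive growth control wells received TSB. Inoculum was prepared as in phase I and plates were incubated 18 h at 35 °C.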

Staphylococcus aureus [2] = assay: Antibacterial activity against Staphylococcus aureus ATCC 25923 after 18 hrs by phase 1 broth microdilution method; details: ATCC 25923, 18 h
In short: (§2)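 Phase I: twofold serial dilutions in Tryptic Soy Broth, 96-well plates, concentrations […]. Stocks in DMSO/TSB 1:10 v/v, with final DMSO 5.0–0.01%. Inoculum was set to 0.5 McFarland, then diluted in saline and TSB. Plates ran 18 h at 35 °C. MIC is the lowest concentration without visible growth, in triplicate. Sterility was read at 24 and 48 h. Ampicillin, chloramphenicol and vancomycin were controls.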

Staphylococcus aureus [3] = assay: Antibacterial activity against multidrug-resistant Staphylococcus aureus 3SP/R33 after 18 hrs by phase 2 broth microdilution method; in short: as §1
Staphylococcus aureus [4] = assay: Antibacterial activity against Staphylococcus aureus ATCC 25923 after 18 hrs by phase 2 broth microdilution method; details: ATCC 25923, 18 h; in short: as §1
Staphylococcus aureus [5] = assay: Antibacterial activity against multidrug-resistant vancomycin-intermediate Staphylococcus aureus VISA3 after 18 hrs phase 1 by broth microdilution method; in short: as §2
Staphylococcus aureus [6] = assay: Antibacterial activity against multidrug-resistant Staphylococcus aureus 3SP/R33 after 18 hrs by phase 1 broth microdilution method; in short: as §2
Staphylococcus aureus [7] = assay: Antibacterial activity against Staphylococcus aureus ATCC 25923 after 18 hrs by broth microdilution method; details: ATCC 25923, 18 h
In short: (§3)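 Broth microdilution in Tryptic Soy Broth in 96-well plates, with DMSO as solvent at no more than 5% of the total. Inoculum was set to 0.5 McFarland and diluted in saline and TSB. Plates were incubated 18 h at 35 °C. MIC is the lowest concentration without visible growth. The MIC was determined in two phases, the second narrowing the first.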

Staphylococcus aureus [8] = assay: Antibacterial activity against multidrug-resistant vancomycin-intermediate Staphylococcus aureus VISA3 after 18 hrs by broth microdilution method; in short: as §3
Staphylococcus aureus [9] = assay: Antibacterial activity against multidrug-resistant Staphylococcus aureus 3SP/R33 after 18 hrs by broth microdilution method; in short: as §3

Compound: O=C(N/N=C/c1ccc2c(c1)no[n+]2[O-])c1ccc(Br)cc1
- MIC (Staphylococcus aureus [1]): 18 µg/mL (≈ 49.8 µM)
- MIC (Staphylococcus aureus [2]): 10 µg/mL (≈ 27.7 µM)
- MIC (Staphylococcus aureus [3]): 18 µg/mL (≈ 49.8 µM)
- MIC (Staphylococcus aureus [4]): 18 µg/mL (≈ 49.8 µM)
- MIC (Staphylococcus aureus [5]): 10 µg/mL (≈ 27.7 µM)
- MIC (Staphylococcus aureus [6]): 10 µg/mL (≈ 27.7 µM)

Compound: O=C(N/N=C/c1ccc2c(c1)no[n+]2[O-])c1ccc(F)cc1
- MIC (Staphylococcus aureus [1]): 14.6 µg/mL (≈ 48.6 µM)
- MIC (Staphylococcus aureus [2]): 10 µg/mL (≈ 33.3 µM)
- MIC (Staphylococcus aureus [3]): 14.6 µg/mL (≈ 48.6 µM)
- MIC (Staphylococcus aureus [4]): 14.6 µg/mL (≈ 48.6 µM)
- MIC (Staphylococcus aureus [5]): 10 µg/mL (≈ 33.3 µM)
- MIC (Staphylococcus aureus [6]): 10 µg/mL (≈ 33.3 µM)

Compound: CN(C)c1ccc(C(=O)N/N=C/c2ccc3c(c2)no[n+]3[O-])cc1
- MIC (Staphylococcus aureus [2]): > 80 µg/mL
- MIC (Staphylococcus aureus [5]): > 80 µg/mL
- MIC (Staphylococcus aureus [6]): > 80 µg/mL

Compound: N#Cc1ccc(C(=O)N/N=C/c2ccc3c(c2)no[n+]3[O-])cc1
- MIC (Staphylococcus aureus [1]): 26.2 µg/mL (≈ 85.3 µM)
- MIC (Staphylococcus aureus [2]): 20 µg/mL (≈ 65.1 µM)
- MIC (Staphylococcus aureus [3]): 26.2 µg/mL (≈ 85.3 µM)
- MIC (Staphylococcus aureus [4]): 26.2 µg/mL (≈ 85.3 µM)
- MIC (Staphylococcus aureus [5]): 20 µg/mL (≈ 65.1 µM)
- MIC (Staphylococcus aureus [6]): 20 µg/mL (≈ 65.1 µM)

Compound: Nc1ccc(C(=O)N/N=C/c2ccc3c(c2)no[n+]3[O-])cc1
- MIC (Staphylococcus aureus [1]): 15.3 µg/mL (≈ 51.5 µM)
- MIC (Staphylococcus aureus [2]): 10 µg/mL (≈ 33.6 µM)
- MIC (Staphylococcus aureus [3]): 15.3 µg/mL (≈ 51.5 µM)
- MIC (Staphylococcus aureus [4]): 15.3 µg/mL (≈ 51.5 µM)
- MIC (Staphylococcus aureus [5]): 10 µg/mL (≈ 33.6 µM)
- MIC (Staphylococcus aureus [6]): 10 µg/mL (≈ 33.6 µM)

Compound: O=C(N/N=C/c1ccc2c(c1)no[n+]2[O-])c1ccc(I)cc1
- MIC (Staphylococcus aureus [1]): 23.6 µg/mL (≈ 57.8 µM)
- MIC (Staphylococcus aureus [2]): 20 µg/mL (≈ 49 µM)
- MIC (Staphylococcus aureus [3]): 23.6 µg/mL (≈ 57.8 µM)
- MIC (Staphylococcus aureus [4]): 23.6 µg/mL (≈ 57.8 µM)
- MIC (Staphylococcus aureus [5]): 20 µg/mL (≈ 49 µM)
- MIC (Staphylococcus aureus [6]): 20 µg/mL (≈ 49 µM)

Compound: O=C(N[C@H](CO)[C@H](O)c1ccc([N+](=O)[O-])cc1)C(Cl)Cl [CHLORAMPHENICOL]
- MIC (Staphylococcus aureus [7]): 2 µg/mL (≈ 6.19 µM)
- MIC (Staphylococcus aureus [8]): 32 µg/mL (≈ 99 µM)
- MIC (Staphylococcus aureus [9]): 32 µg/mL (≈ 99 µM)

Compound: CC(=O)c1ccc(C(=O)N/N=C/c2ccc3c(c2)no[n+]3[O-])cc1
- MIC (Staphylococcus aureus [1]): 21.2 µg/mL (≈ 65.4 µM)
- MIC (Staphylococcus aureus [2]): 20 µg/mL (≈ 61.7 µM)
- MIC (Staphylococcus aureus [3]): 21.2 µg/mL (≈ 65.4 µM)
- MIC (Staphylococcus aureus [4]): 21.2 µg/mL (≈ 65.4 µM)
- MIC (Staphylococcus aureus [5]): 20 µg/mL (≈ 61.7 µM)
- MIC (Staphylococcus aureus [6]): 20 µg/mL (≈ 61.7 µM)

Compound: O=C(N/N=C/c1ccc2c(c1)no[n+]2[O-])c1ccc(Cl)cc1
- MIC (Staphylococcus aureus [1]): 15.3 µg/mL (≈ 48.3 µM)
- MIC (Staphylococcus aureus [2]): 10 µg/mL (≈ 31.6 µM)
- MIC (Staphylococcus aureus [3]): 15.3 µg/mL (≈ 48.3 µM)
- MIC (Staphylococcus aureus [4]): 15.3 µg/mL (≈ 48.3 µM)
- MIC (Staphylococcus aureus [5]): 10 µg/mL (≈ 31.6 µM)
- MIC (Staphylococcus aureus [6]): 10 µg/mL (≈ 31.6 µM)

Compound: Cc1ccc(C(=O)N/N=C/c2ccc3c(c2)no[n+]3[O-])cc1
- MIC (Staphylococcus aureus [1]): 21 µg/mL (≈ 70.9 µM)
- MIC (Staphylococcus aureus [2]): 20 µg/mL (≈ 67.5 µM)
- MIC (Staphylococcus aureus [3]): 21 µg/mL (≈ 70.9 µM)
- MIC (Staphylococcus aureus [4]): 21 µg/mL (≈ 70.9 µM)
- MIC (Staphylococcus aureus [5]): 20 µg/mL (≈ 67.5 µM)
- MIC (Staphylococcus aureus [6]): 20 µg/mL (≈ 67.5 µM)

- MIC (Staphylococcus aureus [7]): 0.1 µg/mL (≈ 0.286 µM)
Compound: CC1(C)S[C@@H]2[C@H](NC(=O)[C@H](N)c3ccccc3)C(=O)N2[C@H]1C(=O)O [AMPICILLIN]

Compound: O=C(N/N=C/c1ccc2c(c1)no[n+]2[O-])c1ccc(O)cc1
- MIC (Staphylococcus aureus [1]): 26.2 µg/mL (≈ 87.8 µM)
- MIC (Staphylococcus aureus [2]): 20 µg/mL (≈ 67.1 µM)
- MIC (Staphylococcus aureus [3]): 26.2 µg/mL (≈ 87.8 µM)
- MIC (Staphylococcus aureus [4]): 26.2 µg/mL (≈ 87.8 µM)
- MIC (Staphylococcus aureus [5]): 20 µg/mL (≈ 67.1 µM)
- MIC (Staphylococcus aureus [6]): 20 µg/mL (≈ 67.1 µM)

Compound: COc1ccc(C(=O)N/N=C/c2ccc3c(c2)no[n+]3[O-])cc1
- MIC (Staphylococcus aureus [1]): 16.2 µg/mL (≈ 51.9 µM)
- MIC (Staphylococcus aureus [2]): 10 µg/mL (≈ 32 µM)
- MIC (Staphylococcus aureus [3]): 16.2 µg/mL (≈ 51.9 µM)
- MIC (Staphylococcus aureus [4]): 16.2 µg/mL (≈ 51.9 µM)
- MIC (Staphylococcus aureus [5]): 10 µg/mL (≈ 32 µM)
- MIC (Staphylococcus aureus [6]): 10 µg/mL (≈ 32 µM)

Compound: NS(=O)(=O)c1ccc(C(=O)N/N=C/c2ccc3c(c2)no[n+]3[O-])cc1
- MIC (Staphylococcus aureus [2]): > 80 µg/mL
- MIC (Staphylococcus aureus [5]): > 80 µg/mL
- MIC (Staphylococcus aureus [6]): > 80 µg/mL

Compound: O=C(N/N=C/c1ccc2c(c1)no[n+]2[O-])c1ccc(C(F)(F)F)cc1
- MIC (Staphylococcus aureus [1]): 13.1 µg/mL (≈ 37.4 µM)
- MIC (Staphylococcus aureus [2]): 10 µg/mL (≈ 28.6 µM)
- MIC (Staphylococcus aureus [3]): 13.1 µg/mL (≈ 37.4 µM)
- MIC (Staphylococcus aureus [4]): 13.1 µg/mL (≈ 37.4 µM)
- MIC (Staphylococcus aureus [5]): 10 µg/mL (≈ 28.6 µM)
- MIC (Staphylococcus aureus [6]): 10 µg/mL (≈ 28.6 µM)

Compound: O=C(N/N=C/c1ccc2c(c1)no[n+]2[O-])c1ccccc1
- MIC (Staphylococcus aureus [1]): 16.2 µg/mL (≈ 57.4 µM)
- MIC (Staphylococcus aureus [2]): 10 µg/mL (≈ 35.4 µM)
- MIC (Staphylococcus aureus [3]): 16.2 µg/mL (≈ 57.4 µM)
- MIC (Staphylococcus aureus [4]): 16.2 µg/mL (≈ 57.4 µM)
- MIC (Staphylococcus aureus [5]): 10 µg/mL (≈ 35.4 µM)
- MIC (Staphylococcus aureus [6]): 10 µg/mL (≈ 35.4 µM)
